Laboratory results as given in ChEMBL document CHEMBL1152839, “2-[2-Substituted-3-(3,4-dichlorobenzylamino)propylamino]-1H-quinolin-4-ones as Staphylococcus aureus methionyl-tRNA synthetase inhibitors” (Eur J Med Chem, 2009).
Values after ≈ are worked out from the molar mass of the structure shown.

Legend:
[1] = Inhibition of Staphylococcus aureus methionyl-tRNA synthetase assessed as decrease in [35S]methionyl-tRNA generation
[2] = tested on: Staphylococcus aureus; test: Antibacterial activity against Staphylococcus aureus ATCC 25923 after 16 hrs at 36 degC by microdilution method; assay type: functional; settings: ATCC 25923, 16 h
Procedure, shortened: (§1)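 Broth microdilution in Mueller-Hinton broth, following NCCLS/CLSI. Stock solutions were serially diluted 2-fold to the final test concentrations. The MIC was the lowest concentration that prevented visible growth after incubation at 36 °C. Mupirocin and amoxicillin were reference antibiotics run by the same method.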

[3] = tested on: Staphylococcus aureus; test: Antibacterial activity against Staphylococcus aureus ATCC 6538P after 16 hrs at 36 degC by microdilution method; assay type: functional; procedure, shortened: as §1
[4] = tested on: Staphylococcus aureus; test: Antibacterial activity against Staphylococcus aureus ATCC 10537 after 16 hrs at 36 degC by microdilution method; assay type: functional; settings: ATCC 10537, 16 h; procedure, shortened: as §1
[5] = tested on: Staphylococcus aureus; test: Antibacterial activity against Staphylococcus aureus GIORGIO after 16 hrs at 36 degC by microdilution method; assay type: functional; procedure, shortened: as §1
[6] = tested on: Staphylococcus aureus; test: Antibacterial activity against Staphylococcus aureus Smith after 16 hrs at 36 degC by microdilution method; assay type: functional; procedure, shortened: as §1
[7] = tested on: Staphylococcus aureus; test: Antibacterial activity against Staphylococcus aureus SP-N2 after 16 hrs at 36 degC by microdilution method; assay type: functional
Procedure, shortened: (§2)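 Broth microdilution per CLSI in Mueller-Hinton broth for staphylococci. Stock solutions were diluted in a 2-fold serial series to final test concentrations. The MIC was read as the lowest concentration that prevented visible bacterial growth after incubation at 36 °C. Mupirocin and amoxicillin were run by the same method as references.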

[8] = tested on: Staphylococcus epidermidis; test: Antibacterial activity against Staphylococcus epidermidis ATCC 12228 after 16 hrs at 36 degC by microdilution method; assay type: functional; settings: ATCC 12228, 16 h; procedure, shortened: as §1
[9] = tested on: Staphylococcus aureus; test: Antibacterial activity against methicillin-resistant Staphylococcus aureus KS2007-6 after 16 hrs at 36 degC by microdilution method; assay type: functional; procedure, shortened: as §2
[10] = tested on: Enterococcus faecium; test: Antibacterial activity against Enterococcus faecium ATCC 10541 after 16 hrs at 36 degC by microdilution method; assay type: functional; settings: ATCC 10541, 16 h
Procedure, shortened: (§3)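 Broth microdilution in Brain Heart Infusion broth, following NCCLS/CLSI. Test compounds were serially diluted 2-fold from stock. The MIC was the lowest concentration with no visible bacterial growth after incubation at 36 °C. Mupirocin and amoxicillin were tested the same way as references.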

[11] = tested on: Enterococcus faecalis; test: Antibacterial activity against Enterococcus faecalis ATCC 19433 after 16 hrs at 36 degC by microdilution method; assay type: functional; settings: ATCC 19433, 16 h; procedure, shortened: as §3
[12] = tested on: Enterococcus faecalis; test: Antibacterial activity against Enterococcus faecalis ATCC 29212 after 16 hrs at 36 degC by microdilution method; assay type: functional; settings: ATCC 29212, 16 h; procedure, shortened: as §3

Structure (SMILES) | IC50 [1] | MIC [2] | MIC [3] | MIC [4] | MIC [5] | MIC [6] | MIC [7] | MIC [8] | MIC [9] | MIC [10] | MIC [11] | MIC [12]
COCC(CNCc1ccc(Cl)c(Cl)c1)CNc1cc(=O)c2ccccc2[nH]1 (centres undefined) | 15 nM | 16 µg/mL (≈ 38.1 µM) | 4 µg/mL (≈ 9.52 µM) | 8 µg/mL (≈ 19 µM) | 16 µg/mL (≈ 38.1 µM) | 8 µg/mL (≈ 19 µM) | 8 µg/mL (≈ 19 µM) | 4 µg/mL (≈ 9.52 µM) | 4 µg/mL (≈ 9.52 µM) | 0.125 µg/mL (≈ 0.297 µM) | 0.5 µg/mL (≈ 1.19 µM) | 0.5 µg/mL (≈ 1.19 µM)
CC(C)(C)OC(=O)NC(CNCc1ccc(Cl)c(Cl)c1)CNc1cc(=O)c2ccccc2[nH]1 (centres undefined) | 103 nM | 32 µg/mL (≈ 65.1 µM) | 32 µg/mL (≈ 65.1 µM) | 32 µg/mL (≈ 65.1 µM) | 32 µg/mL (≈ 65.1 µM) | 32 µg/mL (≈ 65.1 µM) | 32 µg/mL (≈ 65.1 µM) | 32 µg/mL (≈ 65.1 µM) | 32 µg/mL (≈ 65.1 µM) | 8 µg/mL (≈ 16.3 µM) | 32 µg/mL (≈ 65.1 µM) | 32 µg/mL (≈ 65.1 µM)
O=c1cc(NCC(CNCc2ccc(Cl)c(Cl)c2)OCc2ccccc2)[nH]c2ccccc12 (centres undefined) | 24.7 nM | 4 µg/mL (≈ 8.29 µM) | 4 µg/mL (≈ 8.29 µM) | 4 µg/mL (≈ 8.29 µM) | 4 µg/mL (≈ 8.29 µM) | 4 µg/mL (≈ 8.29 µM) | 4 µg/mL (≈ 8.29 µM) | 2 µg/mL (≈ 4.15 µM) | 2 µg/mL (≈ 4.15 µM) | 0.5 µg/mL (≈ 1.04 µM) | 2 µg/mL (≈ 4.15 µM) | 2 µg/mL (≈ 4.15 µM)
O=C(OC(CNCc1ccc(Cl)c(Cl)c1)CNc1cc(=O)c2ccccc2[nH]1)c1ccccc1 (centres undefined) | 69.4 nM | 64 µg/mL (≈ 129 µM) | 32 µg/mL (≈ 64.5 µM) | 64 µg/mL (≈ 129 µM) | 32 µg/mL (≈ 64.5 µM) | 32 µg/mL (≈ 64.5 µM) | 32 µg/mL (≈ 64.5 µM) | 16 µg/mL (≈ 32.2 µM) | 32 µg/mL (≈ 64.5 µM) | 8 µg/mL (≈ 16.1 µM) | 16 µg/mL (≈ 32.2 µM) | 16 µg/mL (≈ 32.2 µM)
CC(C)OC(CNCc1ccc(Cl)c(Cl)c1)CNc1cc(=O)c2ccccc2[nH]1 (centres undefined) | 91 nM | 16 µg/mL (≈ 36.8 µM) | 16 µg/mL (≈ 36.8 µM) | 16 µg/mL (≈ 36.8 µM) | 32 µg/mL (≈ 73.7 µM) | 16 µg/mL (≈ 36.8 µM) | 16 µg/mL (≈ 36.8 µM) | 16 µg/mL (≈ 36.8 µM) | 8 µg/mL (≈ 18.4 µM) | 2 µg/mL (≈ 4.6 µM) | 4 µg/mL (≈ 9.21 µM) | 4 µg/mL (≈ 9.21 µM)
C/C(=C\C(=O)OCCCCCCCCC(=O)O)C[C@@H]1OC[C@H](C[C@@H]2O[C@H]2[C@@H](C)[C@H](C)O)[C@@H](O)[C@H]1O [MUPIROCIN] |  | 0.25 µg/mL (≈ 0.499 µM) | 0.5 µg/mL (≈ 0.999 µM) | 0.25 µg/mL (≈ 0.499 µM) | 0.25 µg/mL (≈ 0.499 µM) | 0.25 µg/mL (≈ 0.499 µM) | > 64 µg/mL | 2 µg/mL (≈ 3.99 µM) |  | 1 µg/mL (≈ 2 µM) | 1 µg/mL (≈ 2 µM) | 2 µg/mL (≈ 3.99 µM)
CN(C)C(CNCc1ccc(Cl)c(Cl)c1)CNc1cc(=O)c2ccccc2[nH]1 (centres undefined) | 39.6 nM | > 64 µg/mL | > 64 µg/mL | 64 µg/mL (≈ 153 µM) | > 64 µg/mL | 64 µg/mL (≈ 153 µM) | 64 µg/mL (≈ 153 µM) | 32 µg/mL (≈ 76.3 µM) | 64 µg/mL (≈ 153 µM) | 8 µg/mL (≈ 19.1 µM) | 16 µg/mL (≈ 38.2 µM) | 16 µg/mL (≈ 38.2 µM)
CCOC(CNCc1ccc(Cl)c(Cl)c1)CNc1cc(=O)c2ccccc2[nH]1 (centres undefined) | 30.3 nM | 16 µg/mL (≈ 38.1 µM) | 8 µg/mL (≈ 19 µM) | 16 µg/mL (≈ 38.1 µM) | 16 µg/mL (≈ 38.1 µM) | 16 µg/mL (≈ 38.1 µM) | 16 µg/mL (≈ 38.1 µM) | 8 µg/mL (≈ 19 µM) | 8 µg/mL (≈ 19 µM) | 1 µg/mL (≈ 2.38 µM) | 4 µg/mL (≈ 9.52 µM) | 4 µg/mL (≈ 9.52 µM)
O=c1cc(NCC(CO)CNCc2ccc(Cl)c(Cl)c2)[nH]c2ccccc12 (centres undefined) | 11.9 nM | 64 µg/mL (≈ 158 µM) | 16 µg/mL (≈ 39.4 µM) | 32 µg/mL (≈ 78.8 µM) | 64 µg/mL (≈ 158 µM) | 32 µg/mL (≈ 78.8 µM) | 16 µg/mL (≈ 39.4 µM) | 16 µg/mL (≈ 39.4 µM) | 16 µg/mL (≈ 39.4 µM) | 2 µg/mL (≈ 4.92 µM) | 8 µg/mL (≈ 19.7 µM) | 8 µg/mL (≈ 19.7 µM)
CN(C)C(CNc1cc(=O)c2ccccc2[nH]1)CN(Cc1ccc(Cl)c(Cl)c1)Cc1ccc(Cl)c(Cl)c1 (centres undefined) | 131 nM | > 64 µg/mL | > 64 µg/mL | > 64 µg/mL | > 64 µg/mL | > 64 µg/mL | > 64 µg/mL | > 64 µg/mL |  | > 64 µg/mL | > 64 µg/mL | > 64 µg/mL
O=c1cc(NCCCNCc2ccc(Cl)c(Cl)c2)[nH]c2ccccc12 | 3.4 nM | 16 µg/mL (≈ 42.5 µM) | 4 µg/mL (≈ 10.6 µM) | 16 µg/mL (≈ 42.5 µM) | 32 µg/mL (≈ 85 µM) | 16 µg/mL (≈ 42.5 µM) | 8 µg/mL (≈ 21.3 µM) | 8 µg/mL (≈ 21.3 µM) | 8 µg/mL (≈ 21.3 µM) | 0.5 µg/mL (≈ 1.33 µM) | 2 µg/mL (≈ 5.32 µM) | 2 µg/mL (≈ 5.32 µM)
CC1(C)S[C@@H]2[C@H](NC(=O)[C@H](N)c3ccc(O)cc3)C(=O)N2[C@H]1C(=O)O [AMOXICILLIN] |  | 0.25 µg/mL (≈ 0.684 µM) | 0.125 µg/mL (≈ 0.342 µM) | 0.125 µg/mL (≈ 0.342 µM) | 0.125 µg/mL (≈ 0.342 µM) | 0.125 µg/mL (≈ 0.342 µM) | 0.25 µg/mL (≈ 0.684 µM) | 0.125 µg/mL (≈ 0.342 µM) | 0.25 µg/mL (≈ 0.684 µM) | 8 µg/mL (≈ 21.9 µM) | 64 µg/mL (≈ 175 µM) | 64 µg/mL (≈ 175 µM)
NC(CNCc1ccc(Cl)c(Cl)c1)CNc1cc(=O)c2ccccc2[nH]1 (centres undefined) | 137 nM | 64 µg/mL (≈ 164 µM) | 64 µg/mL (≈ 164 µM) | 64 µg/mL (≈ 164 µM) | 64 µg/mL (≈ 164 µM) | 64 µg/mL (≈ 164 µM) | 64 µg/mL (≈ 164 µM) | 32 µg/mL (≈ 81.8 µM) | 64 µg/mL (≈ 164 µM) | 16 µg/mL (≈ 40.9 µM) | 64 µg/mL (≈ 164 µM) | 64 µg/mL (≈ 164 µM)
C=CCOC(CNCc1ccc(Cl)c(Cl)c1)CNc1cc(=O)c2ccccc2[nH]1 (centres undefined) | 29.4 nM | 8 µg/mL (≈ 18.5 µM) | 8 µg/mL (≈ 18.5 µM) | 16 µg/mL (≈ 37 µM) | 16 µg/mL (≈ 37 µM) | 8 µg/mL (≈ 18.5 µM) | 8 µg/mL (≈ 18.5 µM) | 4 µg/mL (≈ 9.25 µM) | 4 µg/mL (≈ 9.25 µM) | 1 µg/mL (≈ 2.31 µM) | 2 µg/mL (≈ 4.63 µM) | 2 µg/mL (≈ 4.63 µM)
